The campaign covered roughly 2,500 compounds. About 460 (18%) were called active. A selection follows. Unmarked numbers belong to inactive results.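 The calls were made as follows: active = mean activation above a cutoff of low control average plus 3 SD from the earlier screen (cut at about 12% in these data); inactive = the rest.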

This test in a line: compound fluorescence interference without thin filaments, confirmation, artefact control for cardiac RTF calcium sensitizer project, biochemical (AID 504382). As to conditions: IANBD fluorescence interference counterscreen, buffer, EC20 Ca2+; at 7.2 µM; hits give high values; scaled: EC20 calcium 0, EC100 calcium 100. In short, it runs like this: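 Doses – one dose of 7.2 µM, 0.7% DMSO · Buffer or medium – MOPS/KCl/MgCl2/EGTA/NTA/DTT buffer, pH 7.2 · Probe or stimulus – Ca2+ fixed at EC20, 0.472 mM · Measured by – fluorescence intensity, excitation 480 nm, emission 540 nm · Read-out – fluorescence interference versus control range · Timing – 15 min compound exposure at 25 °C · Replication – triplicate wells per compound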
(In general: Counterscreens check selectivity or assay interference.)
As to `Cc1nnc(NC(=O)CSc2ncnc3c2cnn3-c2ccccc2C)s1`, the fluorescence artifact activation is 2.39%.

Consider `CN1CCN(c2ccc(-c3cccc(NC(=O)COc4ccccc4)c3)nn2)CC1`, for which the fluorescence artifact activation is 9.37%. For the compound `COc1ccc(N/C=C2\C(=O)CCc3c2oc2cc(Cl)c(O)c(Cl)c32)cc1`, the fluorescence artifact activation is 12.7% (active). As to `COc1ccc(S(=O)(=O)N2CN(Cc3ccco3)c3nc4ccccc4nc32)cc1`, the fluorescence artifact activation is 37.3% (active). Turning to `CCOc1cc(N2CCOCC2)c(OCC)cc1NC(=O)CCS(=O)(=O)c1ccc(Cl)cc1`, the fluorescence artifact activation is 9.02%.

Turning to `O=C(Nc1ccccc1C(=O)N/N=C/c1ccco1)c1ccc(F)cc1`, the fluorescence artifact activation was 1.44%. To `CN(C)c1ccc(/C=N/N(CCO)C2=NS(=O)(=O)c3ccccc32)cc1` belongs 0.26%; to `Cc1cc(NC(=O)/C(C#N)=C/c2ccc(-c3ccc(SC(F)F)cc3)o2)n(-c2ccccc2)n1`, 291% (active); to `CC1CC1c1ccc(/C=C(\C#N)C(=O)Nc2ccc(Cl)cc2Cl)o1` (stereo unspecified), 5.23%. Turning to `C/C(N)=C(/C#N)C(=O)CSc1n[nH]c(-c2cccs2)n1`, the fluorescence artifact activation is 0.14%.

As for `Cc1cc[n+](-c2[nH]c(=O)sc2/C=N/NC([S-])=Nc2ccccc2)cc1`, the fluorescence artifact activation is 1.49%. Take `COC(=O)c1c(=O)n(O)c2ccc(OC)cc2[n+]1[O-]`: the fluorescence artifact activation is 0.04%. Take `Cc1ccc(-c2nc(N)sc2CC(=O)OCC(=O)NCCC(C)C)cc1`: the fluorescence artifact activation is 2.4%. To `O=C(O)c1ccc(O)c(O)c1` belongs -0.01%. To `c1ccc2c(c1)CCCN2Cc1nnc2n1CCCCC2` belongs 37% (active). To `Cc1cc(N2C(=O)C(O)=C(C(=O)c3cccs3)C2c2ccc(F)cc2)no1` (stereo unspecified) belongs 7.29%; to `CCCN(CCC)C(=O)C1c2ccccc2Oc2ccccc21`, 3.9%; to `O=C(NCC1CCCO1)c1cccc2c1C(=O)c1ccc(N3CCC(Cc4ccccc4)CC3)cc1S2(=O)=O` (stereo unspecified), 0.63%. For the compound `CCN1/C(=C/C=C2/SC(=Nc3cccc4ncccc34)N(C)C2=O)Sc2ccccc21`, the fluorescence artifact activation was 11.5%. To `CC1=C(C)CC(C(=O)NNC(=O)c2cccc(Cl)c2)C(C(=O)O)C1` (stereo unspecified) belongs -0.06%. To `Cc1cc(Br)ccc1SCC(=O)OCC(=O)Nc1ccccc1C#N` belongs 0.22%. `CCOC(=O)/C(=C/C=C1\Sc2ccccc2N1CC)C(C)=O`: the fluorescence artifact activation is 51.3% (active). For the compound `Cn1cccc1/C=C1\SC(=S)N(CC(=O)O)C1=O`, the fluorescence artifact activation was 3.44%. To `O=C(Cn1cnc2ccccc2c1=O)c1ccc(Br)cc1` belongs 102% (active); to `CCOc1ccc(-c2ncncc2-c2ccccc2OC)c(O)c1`, 0.08%. To `COc1cc(/C=C2\CC/C(=C\c3ccc(OCCO)c(OC)c3)C2=O)ccc1OCCO` belongs 0.12%. To `CCCCN1C(=O)/C(=C/C=C2\SCCN2C)SC1=S` belongs 0%.

In the case of `S=C1NC2=C(CCCC2=C2SCCCS2)C(c2ccccc2)N1` (stereo unspecified), the fluorescence artifact activation is 0.29%. Take `O=C(Nn1cnnc1)c1cc([N+](=O)[O-])cc([N+](=O)[O-])c1`: the fluorescence artifact activation is 0.03%. Regarding `COC(=O)c1c(NC(=O)CN2CCN(c3cccc(Cl)c3)CC2)sc(C)c1C`, the fluorescence artifact activation is 0.21%. To `O=C(NC(=S)NCCN1CCOCC1)c1ccc(F)cc1` belongs 21.2% (active); to `CS/C(=N\S(=O)(=O)c1cccs1)Nc1cccc(Cl)c1C`, 16.4% (active). Regarding `O=S(=O)(c1ccc(NC(=S)Nc2ccccc2)cc1)N1CCOCC1`, the fluorescence artifact activation is 0.1%. To `COc1ccc(C(=O)NCC(=O)N2CCN(C(=O)c3ccco3)CC2)cc1OC` belongs 23.6% (active); to `COc1ccccc1Nc1nc(N2CCOCC2)nc(N2CCOCC2)n1`, 0%. To `COc1ccc(/C=C2\SC(=O)NC2=S)cc1OC` belongs 0.32%; to `CC(=O)C1=C(C)N(Cc2ccccc2)C(=O)N[C@@H]1c1cccc(C(F)(F)F)c1`, -0.08%; to `CC(=O)N1CCN(S(=O)(=O)c2cccc(C(=O)NNC(=O)c3ccc(Br)cc3)c2)CC1`, 0.4%.

Take `COC(=O)C(=N/Nc1ccccc1C(=O)OC)/C(C)=N/O`: the fluorescence artifact activation is 6.02%.

As for `O=C(NC1CCCCC1)c1ccccc1NC(=S)NC(=O)C1CCC1`, the fluorescence artifact activation is 8.42%.

As for `Cc1cc(/C=C2\SC(=S)N(C)C2=O)c(C)n1-c1ccccc1O`, the fluorescence artifact activation was 3.34%. As for `O=C(c1ccc(Cn2cc([N+](=O)[O-])cn2)o1)N1N=C(C(F)F)CC1(O)C(F)F` (stereo unspecified), the fluorescence artifact activation was 3.96%. To `COc1ccccc1N1CCN(C(=O)c2cn(-c3ccccc3)nc2-c2cccnc2)CC1` belongs 0.33%; to `CN(CC(=O)NCc1ccc(Cl)cc1)S(=O)(=O)c1cccc2cccnc12`, 0.14%; to `CC(C)c1ccc(NS(=O)(=O)c2cccc3cccnc23)cc1`, 168% (active). To `CCOc1ccc(NC(=O)C2CCN(S(=O)(=O)c3cccnc3)CC2)cc1` belongs -0.04%; to `N#C/C(=C\c1ccc(N2CCOCC2)o1)C(=O)N1CCOCC1`, 0.05%.

Consider `COc1ccc(/C=C2\SC(c3ccc(C)cc3)=NC2=O)cc1OC`, for which the fluorescence artifact activation is 0.1%. For the compound `C/C(=N/NC(=O)CNC(=O)Cc1ccccc1)c1ccco1`, the fluorescence artifact activation was 0%. To `Oc1[nH]c2ccc(Br)cc2c1N=Nc1ccc(F)cc1` belongs 5.56%; to `COc1ccc(OC)c(NC(=O)CNC(=O)Cn2c(C)cc3ccccc3c2=O)c1`, 1380% (active); to `Cc1ccc(NC(=O)c2cc(S(=O)(=O)N3CCCCC3)ccc2N2CCOCC2)cc1S(=O)(=O)N(C)C`, 0.83%.

`CCOc1ccc2nc3cc(NCc4ccc(OC)cc4)ccc3c(N)c2c1`: the fluorescence artifact activation was 0.41%. To `N#C/C(=C\C=C\c1ccccc1)c1nc(-c2ccc3c(c2)OCO3)cs1` belongs 0.13%. To `CCOc1cc(/C=C(\C#N)c2nc(-c3cccs3)c(NC(C)=O)s2)ccc1O` belongs -0.03%. To `CCCN1C(=O)S/C(=C/c2ccc(N3CCOCC3)o2)C1=O` belongs 31.7% (active); to `COc1ccc(OC)c(C2C3CN(C(C)C)CC=C3C(C#N)=C(N)C2(C#N)C#N)c1` (stereo unspecified), 1.64%. On to `CC(=O)Nc1cccc(C(=O)/C=C/c2ccc(N(C)C)cc2)c1`, for which the fluorescence artifact activation was 6.61%. To `Cc1ccc(C)c(C(=O)CCC(=O)NCc2ccc(Cl)cc2)c1` belongs 0.14%. To `Cc1ccc(N2C(=O)[C@@H]3[C@H](C2=O)C2CCCN2[C@@H]3C(=O)c2ccccc2)cc1` (stereo partly specified) belongs 65.3% (active). To `CCOC(=O)c1sc2nc(C)nc(SCC(=O)NC3CCS(=O)(=O)C3)c2c1C` (stereo unspecified) belongs 8.03%.

For `CCC(CC)NC(=O)Nc1ccccc1C`, the fluorescence artifact activation is 0.09%. On to `CC(=O)c1ccc2noc(-c3ccc(C)cc3)c2c1`, for which the fluorescence artifact activation is 0.23%. `COc1ccc2c3c(cccc13)C(=O)CC2`: the fluorescence artifact activation was 1.92%. With `S=C(Nc1ccc(Cl)cc1)N(CCCN1CCOCC1)Cc1ccco1`, the fluorescence artifact activation is 0.04%. In the case of `O=S1(=O)CCOC[C@H](CC2CCCCC2)N1Cc1ccccc1`, the fluorescence artifact activation was 0.05%. To `O=C(C1=NN(c2ccccc2)C2C(=O)N(c3ccccc3)C(=O)C12)c1ccccc1` (stereo unspecified) belongs -0.1%. To `CC1=Nc2ccccc2/C1=C/c1nc(-c2ccc(C)s2)oc1O` belongs 0.4%.

For the compound `CN(C)c1ccc(/C=C/c2nc3ccccc3c(=O)[nH]2)cc1`, the fluorescence artifact activation was 0.27%. To `CN1CCc2c(sc3c2C(=O)NC(c2cccs2)N3)C1` (stereo unspecified) belongs 0.27%. Take `COc1ccc(/C=N/Nc2ncc(C(F)(F)F)cc2Cl)cc1OC`: the fluorescence artifact activation is -0.02%.

On to `COc1ccc(N2CCN(S(=O)(=O)Cc3ccccc3)CC2)cc1`, for which the fluorescence artifact activation is 0.08%.

Consider `COc1ccc(O)c(/C=N/c2nc3ccccc3n2C)c1`, for which the fluorescence artifact activation is 0.05%.

As to `CCN(CC)c1ccc2cc(-c3nc4ccccc4n3C)c(=O)oc2c1`, the fluorescence artifact activation is 0.12%. For the compound `CC(C)C(=O)c1cc2c(cc1NC(=O)c1ccccc1)OCCO2`, the fluorescence artifact activation was 0.02%. Consider `CN1CC=C2C(C#N)=C(N)C(C#N)(C#N)C(Cc3ccccc3)C2C1` (stereo unspecified), for which the fluorescence artifact activation was 0.22%. To `CC1(C)CC2CC(C)(CN2CC(=O)C(C#N)c2ccccc2)C1` (stereo unspecified) belongs 0.12%; to `CN(C)c1ccc(/C=C2\Oc3ccc(C#Cc4cccc(N)c4)cc3C2=O)cc1`, 0.09%. For the compound `Cc1cc2nc3c(=O)[nH]c(=O)[nH]c3nc2c([N+](=O)[O-])c1N`, the fluorescence artifact activation is 0.02%. On to `O=C(NCC1CC1)Nc1cccc(Cl)c1`, for which the fluorescence artifact activation was 0.16%.

As for `CCOc1ccc2cc(/C=C/C(=O)c3ccco3)c(Cl)nc2c1`, the fluorescence artifact activation is 0.34%. `c1ccc2c(c1)CN1CCCC1=N2`: the fluorescence artifact activation is -0.08%. `CCOC(=O)N1CCC(Nc2nc3ccccc3nc2NS(=O)(=O)c2ccc(Cl)cc2)CC1`: the fluorescence artifact activation is -0.02%. To `COc1ccc(CN2CCN(C(=O)c3ccccc3F)CC2)c(OC)c1OC` belongs 14.3% (active); to `CC[n+]1c(/C=C/N(C)c2ccccc2)oc2ccc(F)cc21`, 0.51%; to `CCCC1C(c2ccccc2)C(C#N)(C#N)C2(C#N)CC1(N)NC2=O` (stereo unspecified), 0.01%.

With `Cc1ccnc(N2C(=O)c3cccc4c([N+](=O)[O-])ccc(c34)C2=O)c1`, the fluorescence artifact activation is 3.75%. As to `COc1cc(/C=C(\C#N)C(=O)c2c[nH]c3ccccc23)cc(OC)c1O`, the fluorescence artifact activation was 0.14%. Regarding `COc1ccc(Cn2nnc3ccccc32)cc1`, the fluorescence artifact activation is 0.37%. To `O=C(O)c1ccccc1CSc1nnnn1-c1ccccc1` belongs 13.5% (active). Turning to `COc1ccccc1C(=O)NNC(=O)CCCN1C(=O)/C(=C/c2cccs2)SC1=S`, the fluorescence artifact activation is -0.02%.
